Data reported in article PMC7115577 (Peptides, 2005).

How the values were obtained:
Type in all cases: cell-based
[1] = test system: human polymorphonuclear leukocytes (PMN); experiment: Chemotaxis assay
[2] = test system: isolated guinea pig ileum (GPI); experiment: Potentiation of the BK-induced contraction of GPI; settings: analogue alone, cumulative GPI contraction curves
In short: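 Guinea pig ileum strips (1.5 cm) suspended in Tyrode solution at 37 °C; isotonic contractions recorded under 500 mg resting tension. Concentration–response curves were built for the agonist, and pD2 was derived from them.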

[3] = test system: guinea pig ileum; settings: calyculin 100 nM, BK 20 nM, BPP9α 20 nM
In short: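 Ileum segments (1.5 cm) in Tyrode at 37 °C, isotonic recording under 500 mg resting tension. The phosphatase inhibitor was added either at the peak of the BK contraction, before the potentiating peptide, or 1 min before the combined BK/peptide challenge, with washes between. Traces are from four to six separate experiments.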

## C[C@H](N[C@@H](CCc1ccccc1)C(=O)O)C(=O)N1[C@H](C(=O)O)C[C@@H]2CCC[C@@H]21 [ramiprilat]
[1]
  effect on migratory activity of the nonpeptide agonist FR190997: could not be accelerated
[1]; BK 10^−7 M, ramiprilat 10 nM
  migration index (MI) of BK in the presence of inhibitor: 1.69 ± 0.26

## DArg-Arg-Pro-Hyp-Gly-Thi-Ser-Pro-ɛAbu(ßPh)-Arg
[2]
  pD2-value of enzymatically more stable BK analogue: 6.65 ± 0.14

## CC(C)C[C@H](NP(=O)(O)O[C@@H]1O[C@@H](C)[C@H](O)[C@@H](O)[C@H]1O)C(=O)N[C@@H](Cc1c[nH]c2ccccc12)C(=O)O [phosphoramidon]
[1]; BK 10^−8 M, phosphoramidon 10^−7 M, 5 min preincubation
  migration index (MI) of BK in the presence of inhibitor: 1.19 ± 0.03

## calyculin
[3]
  influence on the potentiation of the BK-induced contraction: no influence
